Compounds with a hit are over-represented: about 2.5% of the library has one in this group of screens.
miR-122 sensor – blocks miR-122 activity in Huh7 sensor cells | Huh7 miR-122 Renilla luciferase sensor, 48 h; neutral wells = 0, positive control = 100 | activation (reporter increase), % at 12.5 µM | hit rate 0.3% among 340,000;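 active = mean replicate activation score at least 90 and every replicate individually at or above 90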;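 also: higher luciferase means less miR-122 activity so hits act as miR-122 inhibitors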
E-sel inducer – E-selectin induction on HUVECs; P16581; HUVEC E-selectin immunofluorescence imaging; normalized: neutral wells 0, TNF-alpha wells 100; activation, % at 7.58 µM; hit rate 0.37% among 260,000;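 active = mean E-selectin-positive cell signal at least 10% of the positive control, reached in at least 60% of replicates, without over 20% cell loss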
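Test system: HUVEC; input: 3,000 HUVEC/well; measured by: immunofluorescence imaging; read-out: % PE-positive cells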
S100A4 inh HTS – inhibitors of human S100A4 binding to myosin IIA peptide; inhibition, % at 10.7 µM; P26447; hit rate 0.14% among 360,000; S100A4/TAMRA-MyoIIA peptide fluorescence polarization; AID 652163;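 active = mean inhibition of at least 70% across replicates, with every replicate also reaching that level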
Target sequence (P26447 whole entry, looked up): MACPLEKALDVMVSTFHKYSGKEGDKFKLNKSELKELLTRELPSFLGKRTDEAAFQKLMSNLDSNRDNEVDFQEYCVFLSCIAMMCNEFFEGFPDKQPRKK
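Assay system: human S100A4 monomer with TAMRA-labelled myosin IIA peptide / Buffer or medium: Calcium-containing HEPES buffer, pH 7.2 / Reagent: TAMRA-labelled myosin IIA heavy-chain peptide probe, 5 nM / Compound: one dose per compound / Timing: polarization read 5 min after assay mix addition, stable 5–60 min / Benchmarks: neutral control DMSO, positive control TFP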
SIRT5 inh – blocks human SIRT5 desuccinylation of peptide | Purified SirT5, succinyl-peptide AMC, trypsin-coupled fluorescence | inhibition, % at 15 µM | hit rate 1.1% among 330,000; in the data active = inhibition above about 15%
Target sequence (Q9NXA8 whole entry, looked up): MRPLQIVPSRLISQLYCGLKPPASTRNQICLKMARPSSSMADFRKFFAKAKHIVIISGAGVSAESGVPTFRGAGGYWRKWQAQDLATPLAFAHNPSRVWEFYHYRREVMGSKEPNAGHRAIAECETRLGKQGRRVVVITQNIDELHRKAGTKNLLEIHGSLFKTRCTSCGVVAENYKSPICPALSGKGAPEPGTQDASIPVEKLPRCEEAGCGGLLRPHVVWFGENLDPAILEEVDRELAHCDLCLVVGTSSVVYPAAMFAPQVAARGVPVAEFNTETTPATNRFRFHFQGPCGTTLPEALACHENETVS
FGF22 binding – FGF22 (human) thermal shift binding. Q9HCT0. recombinant FGF22 thermal shift, SYPRO orange fluorescence; percent of sucrose octasulfate shift, DMSO zero. activity (Tm shift, normalised), % at 9.99 µM. hit rate 1.5% among 340,000;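 active = mean Tm shift, scaled 0 neutral to 100 positive control, at about 1.3% or above, every replicate too, limit read from the data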
Target sequence (Q9HCT0 whole entry, looked up): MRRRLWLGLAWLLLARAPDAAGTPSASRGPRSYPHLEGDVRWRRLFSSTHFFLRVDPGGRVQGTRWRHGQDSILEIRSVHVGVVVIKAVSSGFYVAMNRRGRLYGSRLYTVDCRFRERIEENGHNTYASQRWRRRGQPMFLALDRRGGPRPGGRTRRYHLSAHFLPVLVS
Starred values were filed as active, the others as inactive; [ ] = dose if it differs, or a comment.

What do the screens show for `N#Cc1ccc(CO/N=C/c2ccccc2)cc1`?
E-sel inducer: 0; S100A4 inh HTS: -4; SIRT5 inh: -1; FGF22 binding: 44*

What do the screens show for `COc1ccc(NC(=O)N(C)C[C@H]2Oc3c(NC(=O)CCCCCC(=O)Nc4ccccc4N)cccc3C(=O)N([C@@H](C)CO)C[C@H]2C)cc1`?
E-sel inducer: 0; S100A4 inh HTS: 13; FGF22 binding: 0

How did C[C@@H]1CCCCO[C@H](CN(C)Cc2ccc3c(c2)OCO3)[C@H](C)CN([C@H](C)CO)C(=O)c2cc(NC(=O)Nc3ccc(C(F)(F)F)cc3)ccc2O1 do in these assays?
miR-122 sensor: -26[16.7 µM]; E-sel inducer: 0; S100A4 inh HTS: 5; SIRT5 inh: 3; FGF22 binding: 0

Results for Cc1[nH]nc2c1C(c1ccco1)C(C#N)=C(N)O2 (stereo not given) ?
miR-122 sensor: 32; E-sel inducer: 114*; S100A4 inh HTS: 4; SIRT5 inh: 0; FGF22 binding: 0

What do the screens show for `Cc1ccccc1S(=O)(=O)N(C)C[C@H]1OCc2ccccc2-c2c(n(C)c3ccccc23)C(=O)N([C@H](C)CO)C[C@H]1C`?
E-sel inducer: 2; S100A4 inh HTS: 4; SIRT5 inh: 16*; FGF22 binding: 0

What do the screens show for `Fc1cc(Br)ccc1NC(=S)NCCc1ccccc1`?
S100A4 inh HTS: 3; SIRT5 inh: 4; FGF22 binding: 1.8*

How did Cc1ccc(NC(=O)c2nc[nH]c2C(=O)N(C)CCO)cc1 do in these assays?
miR-122 sensor: 7; E-sel inducer: 0; S100A4 inh HTS: 23; FGF22 binding: 0

How did CC(C)C[C@H]1CN(CCCC[C@H]2CNC(=O)C(=O)N2Cc2ccccc2)C(=O)C(=O)N1CCc1ccccc1 do in these assays?
E-sel inducer: 0; S100A4 inh HTS: -3; FGF22 binding: 0

How did CCOc1cccc(-c2cc(C(=O)N3N=C(C)CC3(O)C(F)F)c3ccccc3n2)c1 (stereo not given) do in these assays?
S100A4 inh HTS: -1; SIRT5 inh: 0; FGF22 binding: 43*

How did CCOc1ccc(C(=O)NCC(=O)OCC(=O)N2CCCC2)cc1 do in these assays?
miR-122 sensor: -12; S100A4 inh HTS: -3; SIRT5 inh: -5; FGF22 binding: 44*

What do the screens show for `N#Cc1ccc(OCC(=O)N2CCN(S(=O)(=O)c3ccc(Cl)s3)CC2)cc1`?
S100A4 inh HTS: -10; SIRT5 inh: -3; FGF22 binding: 0

What do the screens show for `O=C1NC(Cc2ccc(O)cc2)c2nc3cc(F)c(F)cc3c(=O)n2-c2cc3ccccc3cc21` (stereo not given)?
miR-122 sensor: 3; E-sel inducer: 1; S100A4 inh HTS: -3; FGF22 binding: 0

How did c1ccc(-c2cc(-c3cc(-c4ccccc4)on3)no2)cc1 do in these assays?
E-sel inducer: 0; S100A4 inh HTS: -3; FGF22 binding: 43*

What do the screens show for `O=C(CN1CCOCC1)N1CC(=O)N2[C@H](CO)[C@@H](c3ccc(/C=C/c4ccccc4)cc3)[C@@H]2C1`?
E-sel inducer: -1; S100A4 inh HTS: -6; SIRT5 inh: -4; FGF22 binding: 0

What do the screens show for `C[C@H]1CN([C@@H](C)CO)C(=O)Cc2cc(NS(=O)(=O)c3ccc(Cl)cc3)ccc2O[C@H]1CN(C)S(=O)(=O)c1ccc(Cl)cc1`?
miR-122 sensor: -10[16.7 µM]; E-sel inducer: 2; S100A4 inh HTS: 19; SIRT5 inh: 8; FGF22 binding: 0

What do the screens show for `C[C@@H]1CN([C@H](C)CO)S(=O)(=O)c2ccc(C#CC3CC3)cc2O[C@H]1CN(C)Cc1ccc(F)cc1`?
miR-122 sensor: 12[16.7 µM]; E-sel inducer: 0; S100A4 inh HTS: 11; SIRT5 inh: 16*; FGF22 binding: 0

What do the screens show for `CCOc1ccc(C(=O)NCC(=O)OCC(=O)N2CCC(C)CC2)cc1`?
miR-122 sensor: -5; S100A4 inh HTS: 0; SIRT5 inh: -3

How did COC(=O)C[C@@H]1CC[C@@H]2[C@H](COC[C@@H](O)CN2CCC(F)(F)F)O1 do in these assays?
miR-122 sensor: 3[16.7 µM]; E-sel inducer: 0; FGF22 binding: 0

How did CC(=O)N1[C@H](CO)[C@@H]2c3ccccc3N(C(=O)c3ccccc3)C[C@@H]21 do in these assays?
miR-122 sensor: -9[16.7 µM]; E-sel inducer: 0

What do the screens show for `C[C@H](CO)N1C[C@H](C)[C@H](CN(C)C(=O)c2ccccc2F)Oc2ncc(-c3ccc(F)cc3)cc2C1=O`?
miR-122 sensor: 17[16.7 µM]; E-sel inducer: 0; S100A4 inh HTS: -4; SIRT5 inh: 7; FGF22 binding: 0

How did Cc1cc(C(=O)COc2ccc(C#N)cc2)c(C)n1-c1ccc2c(c1)OCO2 do in these assays?
miR-122 sensor: -6; E-sel inducer: 1; S100A4 inh HTS: 3; SIRT5 inh: 35*; FGF22 binding: 0

What do the screens show for `Cc1cc(NC(=O)c2ccccc2NS(=O)(=O)c2c(C)c(C)cc(C)c2C)no1`?
miR-122 sensor: 0

Results for CC(C)NC1(C#N)CCN(Cc2ccccc2)CC1 ?
E-sel inducer: 0; S100A4 inh HTS: -2; FGF22 binding: 43*

Results for CCN(C(=O)COC(=O)c1ccc(Cl)c(N)c1)C1CCS(=O)(=O)C1 (stereo not given) ?
miR-122 sensor: 16; S100A4 inh HTS: 0; SIRT5 inh: 0; FGF22 binding: 43*

Results for CC1(C)CC(Cc2ccc(Cl)nc2)N(C(=O)OC(C)(C)C)C1 (stereo not given) ?
miR-122 sensor: 2; E-sel inducer: 0; S100A4 inh HTS: 1; FGF22 binding: 44*

How did C[C@H](CO)N1C[C@H](C)[C@@H](CN(C)Cc2ccc(C(=O)O)cc2)Oc2ccc(NS(=O)(=O)c3cccs3)cc2CC1=O do in these assays?
S100A4 inh HTS: -7; SIRT5 inh: 1; FGF22 binding: 0

Screens (PubChem BioAssay)
